Experimental findings from ChEMBL document CHEMBL1138849, “5-substituted tetrazoles as bioisosteres of carboxylic acids. Bioisosterism and mechanistic studies on glutathione reductase inhibitors as antimalarials” (J Med Chem, 2004) are described below.

Substrate in data set [1]: CC1=CC(=O)c2ccccc2C1=O
In words: Michaelis-Menten constant against human glutathione reductase. In outline:
(§1)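 Recombinant human or P. falciparum GR run as a quinone reductase without GSSG. Mix: 100 mM phosphate pH 7.0, 200 mM KCl, 100 μM NADPH, 1% DMSO, enzyme, and naphthoquinone at 10 levels from 10 to 400 μM. NADPH oxidation read at 340 nm (ε 6.22 mM⁻¹ cm⁻¹). Steady-state rates fitted to Michaelis–Menten by nonlinear regression to give Km and Vmax; kcat and kcat/Km calculated.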

Substrate in data set [2]: CC1=CC(=O)c2ccccc2C1=O
Kind of data set: Michaelis-Menten constant against Plasmodium falciparum glutathione reductase. In outline: as §1

Compound in data set [3]: N[C@@H](CCC(=O)N[C@@H](CSSC[C@H](NC(=O)CC[C@H](N)C(=O)O)C(=O)NCC(=O)O)C(=O)NCC(=O)O)C(=O)O
Kind of data set: Inhibitory concentration against glutathione reductase (In presence of NADPH). To be noted: Plasmodium falciparum.

B1: Glutathione reductase, mitochondrial (Homo sapiens), P00390 (protein)
chain: MALLPRALSAGAGPSWRRAARAFRGFLLLLPEPAALTRALSRAMACRQEPQPQGPPPAAGAVASYDYLVIGGGSGGLASARRAAELGARAAVVESHKLGGTCVNVGCVPKKVMWNTAVHSEFMHDHADYGFPSCEGKFNWRVIKEKRDAYVSRLNAIYQNNLTKSHIEIIRGHAAFTSDPKPTIEVSGKKYTAPHILIATGGMPSTPHESQIPGASLGITSDGFFQLEELPGRSVIVGAGYIAVEMAGILSALGSKTSLMIRHDKVLRSFDSMISTNCTEELENAGVEVLKFSQVKEVKKTLSGLEVSMVTAVPGRLPVMTMIPDVDCLLWAIGRVPNTKDLSLNKLGIQTDDKGHIIVDEFQNTNVKGIYAVGDVCGKALLTPVAIAAGRKLAHRLFEYKEDSKLDYNNIPTVVFSHPPIGTVGLTEDEAIHKYGIENVKTYSTSFTPMYHAVTKRKTKCVMKMVCANKEEKVVGIHMQGLGCDEMLQGFAVAVKMGATKADFDNTVAIHPTSSEELVTLR
Turning to B1, the Km (commonly the substrate concentration at which the rate is half of its maximum) in data set [1] amounted to 31.2 µM.

B2: Glutathione reductase (Plasmodium falciparum 3D7), O15770 (protein)
chain: MYKHRYFHFFFFFFFFLVSTKIIRSFTFLNNNTNLSNPVYFKKKANMVYDLIVIGGGSGGMAAARRAARHNAKVALVEKSRLGGTCVNVGCVPKKIMFNAASVHDILENSRHYGFDTKFSFNLPLLVERRDKYIQRLNNIYRQNLSKDKVDLYEGTASFLSENRILIKGTKDNNNKDNGPLNEEILEGRNILIAVGNKPVFPPVKGIENTISSDEFFNIKESKKIGIVGSGYIAVELINVIKRLGIDSYIFARGNRILRKFDESVINVLENDMKKNNINIVTFADVVEIKKVSDKNLSIHLSDGRIYEHFDHVIYCVGRSPDTENLNLEKLNVETNNNYIVVDENQRTSVNNIYAVGDCCMVKKSKEIEDLNLLKLYNEETYLNKKENVTEDIFYNVQLTPVAINAGRLLADRLFLKKTRKTNYKLIPTVIFSHPPIGTIGLSEEAAIQIYGKENVKIYESKFTNLFFSVYDIEPELKEKTYLKLVCVGKDELIKGLHIIGLNADEIVQGFAVALKMNATKKDFDETIPIHPTAAEEFLTLQPWMK
With B2, the Michaelis-Menten constant (Km) came out at 82.2 µM in data set [2] and 115 µM in data set [3].
